Data set [1] in a line: Solubility of compound in pH 7.4 sodium phosphate buffer. The format is physicochemical. The gist of the method:
(§1)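 Solubility measured in 0.1 M sodium phosphate buffer, pH 7.4, containing 1% DMSO.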

Data set [2] addresses T1, Bifunctional epoxide hydrolase 2 (Homo sapiens, UniProt P34913).
T1 sequence (P34913 whole entry): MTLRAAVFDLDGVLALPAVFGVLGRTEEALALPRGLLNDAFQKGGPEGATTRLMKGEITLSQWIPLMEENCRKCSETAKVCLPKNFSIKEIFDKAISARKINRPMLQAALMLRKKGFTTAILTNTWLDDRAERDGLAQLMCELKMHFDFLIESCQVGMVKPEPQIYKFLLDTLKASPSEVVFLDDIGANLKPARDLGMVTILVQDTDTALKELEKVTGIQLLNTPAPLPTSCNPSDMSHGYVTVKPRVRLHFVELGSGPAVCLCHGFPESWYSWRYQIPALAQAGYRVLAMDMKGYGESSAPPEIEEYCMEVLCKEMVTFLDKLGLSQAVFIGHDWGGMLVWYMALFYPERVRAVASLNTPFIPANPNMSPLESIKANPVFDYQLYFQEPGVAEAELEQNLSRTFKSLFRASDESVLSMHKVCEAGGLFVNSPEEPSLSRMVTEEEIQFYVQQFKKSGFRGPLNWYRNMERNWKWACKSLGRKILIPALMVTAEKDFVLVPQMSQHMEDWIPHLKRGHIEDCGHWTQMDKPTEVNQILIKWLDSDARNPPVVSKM
Briefly: Inhibition of human soluble epoxide hydrolase using cyano(2methoxy naphthalen-6-yl)methyl trans-(3-phenyloxyran-2-yl)methylcarbonate as substrate preincubated for 5 mins followed by substrate addition and measured after 10 mins by fluorescence based assay. The gist of the method: (§2)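 Kinetic fluorescent read-out of sEH activity; each reported value is the mean of three separate experiments.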

Data set [3] can be described thus: Aqueous solubility of compound. It counts as physicochemical. The gist of the method: as §1
Data set [4] has as its target T1, Bifunctional epoxide hydrolase 2. Briefly: Inhibition of human soluble epoxide hydrolase by kinetic fluorescent assay. The gist of the method:
as §2

≈ marks a conversion by molar mass, not a printed value.

As to `O=C(NCCCCCCNC(=O)NCCC12CC3CC(CC(C3)C1)C2)NCCC12CC3CC(CC(C3)C1)C2`, in data set [1], the solubility (commonly the concentration that dissolves in the medium under given conditions) is 80 µM (≈ 42.1 µg/mL). In addition, the midpoint of inhibition in data set [2], the IC50, lay at 0.0008 µM.

Regarding `O=C(Nc1ccc(OC(F)(F)F)cc1)N[C@H]1CC[C@H](Oc2ccc(C(=O)O)cc2)CC1`, the solubility in data set [3] was determined as 5 µM (≈ 2.19 µg/mL). This counts as single-digit micromolar.

For the compound `O=C1C2CC3CC1CC(N1C(=O)C(=O)N(C45CC6CC(C4)C(=O)C(C6)C5)C1=O)(C3)C2`, the IC50 (in general, the concentration at which inhibition is half-maximal) in data set [4] was 8.42 µM. This compound also returned a solubility in data set [1] of 150 µM (≈ 61.6 µg/mL).

The compound `O=C1C(=O)N(C2C3CC4CC(C3)CC2C4)C(=O)N1c1ccccc1F` (stereo not given) registered a concentration for half-maximal inhibition (IC50) in data set [4] of 6.13 µM. The solubility in data set [1] came to 250 µM (≈ 85.6 µg/mL).

Regarding `O=C(NCCN(CCNC(=O)NCC12CC3CC(CC(C3)C1)C2)CCNC(=O)NCC12CC3CC(CC(C3)C1)C2)NCC12CC3CC(CC(C3)C1)C2`, in data set [4], inhibition was half-maximal at 0.0067 µM (IC50). Moreover, the solubility in data set [1] was 70 µM (≈ 50.4 µg/mL).

`O=C(Nc1ccccc1F)NC1C2CC3CC(C2)CC1C3` (stereo not given): the IC50 in data set [4] stood at 0.001 µM. This compound also gave a solubility in data set [1] of 85 µM (≈ 24.5 µg/mL).

As for `O=C(NC12CC3CC(C1)C(=O)C(C3)C2)NC12CC3CC(C1)C(=O)C(C3)C2`, the IC50 in data set [4] amounted to 0.012 µM. Further, the solubility in data set [1] was determined as 1750 µM (≈ 624 µg/mL).

On to `CCC(CC12CC3CC(CC(C3)C1)C2)N1C(=O)C(=O)N(CCCCCCCCN2C(=O)C(=O)N(C(CC)CC34CC5CC(CC(C5)C3)C4)C2=O)C1=O` (stereo not given), for which, in data set [4], the IC50 was determined as 0.65 µM. In data set [1], the solubility amounted to 100 µM (≈ 71.9 µg/mL).

As for `O=C(NCCCCCCCCNC(=O)NCCC12CC3CC(CC(C3)C1)C2)NCCC12CC3CC(CC(C3)C1)C2`, the solubility in data set [1] came out at 75 µM (≈ 41.6 µg/mL). Further, the IC50 in data set [2] was 0.0015 µM.

In data set [4], `O=C(O)c1ccc(O[C@H]2CC[C@H](N3C(=O)C(=O)N(C45CC6CC(CC(Cl)(C6)C4)C5)C3=O)CC2)cc1` came in with an IC50 of 0.0004 µM. Also, the solubility in data set [1] stood at 250 µM (≈ 125 µg/mL).

Compound `O=C1C(=O)N(CCC23CC4CC(CC(C4)C2)C3)C(=O)N1CCCCCCN1C(=O)C(=O)N(CCC23CC4CC(CC(C4)C2)C3)C1=O` returned an IC50 in data set [4] of 0.092 µM. Further, the solubility in data set [1] worked out at 1300 µM (≈ 825 µg/mL).

For `O=C1C(=O)N(CC23CC4CC(CC(C4)C2)C3)C(=O)N1CCN(CCN1C(=O)C(=O)N(CC23CC4CC(CC(C4)C2)C3)C1=O)CCN1C(=O)C(=O)N(CC23CC4CC(CC(C4)C2)C3)C1=O`, inhibition in data set [4] was half-maximal at 0.0803 µM (IC50). The concentration in solution in data set [1] (solubility) was 650 µM (≈ 573 µg/mL).

In data set [4], `CC12CC3CC(C)(C1)CC(N1C(=O)C(=O)N(c4ccccc4F)C1=O)(C3)C2` showed an IC50 of 0.371 µM. The same compound returned a solubility in data set [1] of 200 µM (≈ 74.1 µg/mL).

With `O=C(O)c1ccc(O[C@H]2CC[C@H](N3C(=O)C(=O)N(c4ccc(OC(F)(F)F)cc4)C3=O)CC2)cc1`, the IC50 in data set [4] turned out to be 0.0077 µM. In data set [1], this compound had a solubility of 210 µM (≈ 103 µg/mL).

As to `O=C(NC1CCCCCC1)N[C@H]1CC[C@H](Oc2ccc(C(=O)O)cc2)CC1`, the IC50 in data set [4] was 0.0045 µM. This compound registered a solubility in data set [1] of 100 µM (≈ 37.4 µg/mL).

Turning to `O=C(NCCCCNC(=O)NCCC12CC3CC(CC(C3)C1)C2)NCCC12CC3CC(CC(C3)C1)C2`, in data set [1], the solubility was 100 µM (≈ 49.9 µg/mL). In data set [2], this compound gave a half-maximal inhibitory concentration (IC50) of 0.0034 µM.

`CC12CC3CC(C)(C1)CC(N1C(=O)C(=O)N(C4C5CC6CC(C5)CC4C6)C1=O)(C3)C2` (stereo not given): in data set [4], half-maximal inhibition (IC50) was put at 0.0228 µM. This compound came in with a solubility in data set [1] of 100 µM (≈ 41.1 µg/mL).

For `CC(NC(=O)Nc1ccccc1F)C12CC3CC(CC(C3)C1)C2` (stereo not given), in data set [1], the solubility is 55 µM (≈ 17.4 µg/mL).

In the case of `CC12CC3CC(C)(C1)CC(NC(=O)Nc1ccccc1F)(C3)C2`, the concentration for half-maximal inhibition (IC50) in data set [4] came out at 0.0036 µM. The compound further gave a solubility in data set [1] of 65 µM (≈ 20.6 µg/mL).

The compound `CCC(CC12CC3CC(CC(C3)C1)C2)N1C(=O)C(=O)N(CCCCN2C(=O)C(=O)N(C(CC)CC34CC5CC(CC(C5)C3)C4)C2=O)C1=O` (stereo not given) had an IC50 in data set [4] of 0.0084 µM. Also, in data set [1], the solubility turned out to be 90 µM (≈ 59.7 µg/mL).

As to `O=C1C(=O)N(c2ccccc2F)C(=O)N1c1ccc(C23CC4CC(CC(C4)C2)C3)cc1`, in data set [4], the half-maximal inhibitory concentration (IC50) amounted to 0.16 µM. In data set [1], the concentration in solution (solubility) was 250 µM (≈ 105 µg/mL).

On to `CCC(CC12CC3CC(CC(C3)C1)C2)N1C(=O)C(=O)N(C23CC4CC(C)(C2)C[C@@](C)(C4)C3)C1=O` (stereo not given in full), for which the IC50 in data set [4] turned out to be 0.216 µM. In addition, in data set [1], the concentration in solution (solubility) was 100 µM (≈ 46.7 µg/mL).

In data set [4], `O=C1C(=O)N(C23CC4CC(CC(C4)C2)C3)C(=O)N1CCCCCCCCN1C(=O)C(=O)N(C23CC4CC(CC(C4)C2)C3)C1=O` registered an IC50 of 0.0038 µM. Besides, in data set [1], the solubility came out at 110 µM (≈ 66.7 µg/mL).

`O=C(Nc1ccc(C23CC4CC(CC(C4)C2)C3)cc1)Nc1ccccc1F` returned a solubility in data set [1] of 85 µM (≈ 31 µg/mL). That is a double-digit micromolar value.

In data set [4], `O=C1C(=O)N(CCC23CC4CC(CC(C4)C2)C3)C(=O)N1CCCCCCCCN1C(=O)C(=O)N(CCC23CC4CC(CC(C4)C2)C3)C1=O` had an IC50 of 0.438 µM. Also, the solubility in data set [1] came to 600 µM (≈ 398 µg/mL).

In data set [1], `CC12CC3CC(C)(C1)CC(NC(=O)NC1C4CC5CC(C4)CC1C5)(C3)C2` (stereo not given) gave a solubility of 20 µM (≈ 7.13 µg/mL). In addition, half-maximal inhibition in data set [2] (IC50) was put at 0.0096 µM.

The compound `O=C1C(=O)N(c2ccccc2F)C(=O)N1CC12CC3CC(CC(C3)C1)C2` had an IC50 in data set [4] of 0.311 µM. In data set [1], this compound registered a solubility of 350 µM (≈ 125 µg/mL).

`O=C(O)c1ccc(O[C@H]2CC[C@H](N3C(=O)C(=O)N(C4CCCCCC4)C3=O)CC2)cc1` showed an IC50 in data set [4] of 0.0868 µM. This compound showed a solubility in data set [1] of 280 µM (≈ 120 µg/mL).

`CCC(CC12CC3CC(CC(C3)C1)C2)NC(=O)NC12CC3CC(C)(C1)C[C@@](C)(C3)C2` (stereo not given in full) yielded a solubility in data set [1] of 40 µM (≈ 16.5 µg/mL). In data set [2], this compound had an IC50 of 0.0138 µM.

`O=C(NC12CC3CC(CC(Cl)(C3)C1)C2)N[C@H]1CC[C@H](Oc2ccc(C(=O)O)cc2)CC1`: the solubility in data set [1] came to 500 µM (≈ 223 µg/mL). This compound registered an IC50 in data set [2] of 0.0004 µM.

Consider `O=C1C(=O)N(C23CC4CC(CC(C4)C2)C3)C(=O)N1CCCCCCN1C(=O)C(=O)N(C23CC4CC(CC(C4)C2)C3)C1=O`, for which, in data set [4], 0.0016 µM corresponded to half-maximal inhibition (IC50). The compound also returned a solubility in data set [1] of 120 µM (≈ 69.4 µg/mL).

In the case of `O=C1C(=O)N(CCC23CC4CC(CC(C4)C2)C3)C(=O)N1CCCCN1C(=O)C(=O)N(CCC23CC4CC(CC(C4)C2)C3)C1=O`, 0.294 µM corresponded to half-maximal inhibition in data set [4] (IC50). The solubility in data set [1] came out at 900 µM (≈ 546 µg/mL).

`O=C(NCC12CC3CC(CC(C3)C1)C2)Nc1ccccc1F` had an IC50 in data set [4] of 0.0007 µM. Also, the solubility in data set [1] came to 65 µM (≈ 19.7 µg/mL).

`CC(N1C(=O)C(=O)N(c2ccccc2F)C1=O)C12CC3CC(CC(C3)C1)C2` (stereo not given) registered an IC50 in data set [4] of 0.466 µM. This compound also showed a solubility in data set [1] of 900 µM (≈ 333 µg/mL).

The values are drawn from ChEMBL document CHEMBL4610022, “Imidazolidine-2,4,5- and pirimidine-2,4,6-triones - New primary pharmacophore for soluble epoxide hydrolase inhibitors with enhanced water solubility” (Bioorg Med Chem Lett, 2020).
